Assay results reported in ChEMBL document CHEMBL3997852, “Discovery of Fluorine-Containing Benzoxazinyl-oxazolidinones for the Treatment of Multidrug Resistant Tuberculosis” (ACS Med Chem Lett, 2017).
≈ marks a conversion by molar mass, not a printed value.

Experiments:
[1] = system: Mycobacterium tuberculosis; test: Antitubercular activity against Mycobacterium tuberculosis H37Rv after 7 days by microplate alamar blue assay; type: functional; settings: 168 h
How it was run: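 Microplate alamar blue assay on M. tuberculosis H37Rv. The MIC is the lowest concentration that reduces fluorescence by ≥90% relative to the mean of replicate bacterium-only controls.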

Vero = test: Cytotoxicity against African green monkey Vero cells assessed as growth inhibition after 48 hrs by MTT assay; type: ADME, cell-based; settings: Chlorocebus sabaeus
[2] = Selectivity index, ratio of IC50 for African green monkey Vero cells to MIC for Mycobacterium tuberculosis H37Rv
[3] = Elimination half life in CD1 mouse at 10 mg/kg, po measured over 24 hrs by HPLC/MS/MS method; type: ADME, organism-based; settings: in vivo, read-out: beta t1/2
H9c2 = test: Inhibition of mitochondrial protein synthesis in rat H9c2 cells after 5 days by In-Cell ELISA; settings: H9c2, 120 h

SMILES	MIC90 [1] [µg/mL]	IC50 (Vero) [µg/mL]	selectivity ratio [2]	half-life [3] [h]	IC50 (H9c2) [µM]
CC(=O)NC[C@@H]1OC(=O)N2c3cc(F)c(C4=CCN(C(=O)C5CCCC5)CC4)cc3OC[C@@H]12	7.94 (≈ 17.4 µM)				
O=C1O[C@@H](Cn2ccnn2)[C@@H]2COc3cc(C4=CCN(CCO)CC4)c(F)cc3N12	7.96 (≈ 19.2 µM)				
O=C(NC[C@@H]1OC(=O)N2c3cc(F)c(C4=CCN(C(=O)CO)CC4)cc3OC[C@@H]12)C1CCC1	1.68 (≈ 3.66 µM)	> 64	39		
CC(=O)NC[C@@H]1OC(=O)N2c3ccc(C4=CCN(C(=O)CO)CC4)cc3OC[C@@H]12	0.725 (≈ 1.81 µM)	13.8 (≈ 34.3 µM)	19		
CC(=O)NC[C@@H]1OC(=O)N2c3cc(F)c(C4=CCN(C(=O)CN)CC4)cc3OC[C@@H]12.Cl	0.732	> 64	87		
CC(=O)NC[C@@H]1OC(=O)N2c3cc(F)c(C4CCN(C(=O)CO)CC4)cc3OC[C@@H]12	3.81 (≈ 9.05 µM)	> 64	17		
O=C(CO)N1CC=C(c2cc3c(cc2F)N2C(=O)O[C@@H](CNC(=O)C(F)(F)F)[C@@H]2CO3)CC1	1.16 (≈ 2.45 µM)	> 64	55		
O=C1O[C@@H](CNC(=O)C(F)(F)F)[C@@H]2COc3cc(C4=CCN(CCO)CC4)c(F)cc3N12	1.92 (≈ 4.17 µM)	> 64	33		
CC(=O)NC[C@@H]1OC(=O)N2c3cc(F)c(C4=CCN(C(=O)[C@@H]5CCCN5)CC4)cc3OC[C@@H]12.Cl	7.12				
CC(=O)NC[C@@H]1OC(=O)N2c3cc(F)c(C4=CCN(C(=O)[C@@H]5CCCO5)CC4)cc3OC[C@@H]12	5.53 (≈ 12 µM)				
CC(=O)NC[C@@H]1OC(=O)N2c3cc(F)c(C4=CCN(C(=O)C5CC5)CC4)cc3OC[C@@H]12	6.4 (≈ 14.9 µM)				
NNC(=O)c1ccncc1 [ISONIAZID]	0.037 (≈ 0.27 µM)				
CC(=O)NC[C@H]1CN(c2ccc(N3CCOCC3)c(F)c2)C(=O)O1 [LINEZOLID]	0.304 (≈ 0.901 µM)	> 64	197	< 1	8.71
O=C([C@@H](O)CO)N1CC=C(c2c(F)cc(N3C[C@H](COc4ccon4)OC3=O)cc2F)CC1 [POSIZOLID]	1.02 (≈ 2.2 µM)	> 64	62		
CO[C@H]1/C=C/O[C@@]2(C)Oc3c(C)c(O)c4c(O)c(c(/C=N/N5CCN(C)CC5)c(O)c4c3C2=O)NC(=O)/C(C)=C\C=C\[C@H](C)[C@H](O)[C@@H](C)[C@@H](O)[C@@H](C)[C@H](OC(C)=O)[C@@H]1C [RIFAMPIN]	0.057 (≈ 0.0693 µM)				
